Results: ChEMBL document CHEMBL4814060, “Design, synthesis and biological evaluation of novel pleuromutilin derivatives as potent anti-MRSA agents targeting the 50S ribosome” (Bioorg Med Chem, 2021)
Values after ≈ are worked out from the molar mass of the structure shown.

Assays:
Staphylococcus aureus [1] = assay: Antibacterial activity against Staphylococcus aureus ATCC 29213 assessed as inhibition of visible growth incubated for 24 hrs by CLSI protocol based broth microdilution method; assay type: functional
Staphylococcus aureus [2] = assay: Antibacterial activity against methicillin-resistant Staphylococcus aureus ATCC 43300 assessed as inhibition of visible growth incubated for 24 hrs by CLSI protocol based broth microdilution method; assay type: functional
Staphylococcus aureus [3] = assay: Antibacterial activity against Staphylococcus aureus 144 assessed as inhibition of visible growth incubated for 24 hrs by CLSI protocol based broth microdilution method; assay type: functional
Staphylococcus aureus [4] = assay: Antibacterial activity against Staphylococcus aureus AD3 assessed as inhibition of visible growth incubated for 24 hrs by CLSI protocol based broth microdilution method; assay type: functional
Staphylococcus aureus [5] = assay: Bactericidal activity against methicillin-resistant Staphylococcus aureus ATCC 43300 assessed as reduction in bacterial growth at 1 to 32 times of MIC measured upto 24 hrs by time kill assay; assay type: functional, organism-based; conditions: time hrs <=24, TDE = time-dependent effect
How it was run: (§1)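 MRSA was grown in MH broth at 37 °C for 4.5 h and diluted to 1×10^6 CFU/mL. Compound was added at 1, 2, 4, 8, 16 or 32 × MIC; growth control had 0.9% saline only. Cultures were shaken at 37 °C and sampled at 0, 3, 6, 9 and 24 h. Samples were serially diluted in saline and plated on MH agar, with CFU counted after 24 h at 37 °C. Run in triplicate.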

Staphylococcus aureus [6] = assay: Antibacterial activity against methicillin-resistant Staphylococcus aureus ATCC 43300 assessed as reduction in bacterial growth at 4 times of MIC measured at 3 hrs by time kill assay; assay type: functional; how it was run: as §1
[7] = molecular target: T1, Bacterial 70S ribosome (Bacteria) (UniProt P0A7V0+P60723+P0AG67+P0A7R5+P0A7R9+P0A7S3+P0A7S9+P0AG59+P0ADZ4+P0A7T3+P0AG63+P0A7T7+P0A7U3+P0A7U7+P68679+P0A7V3+P0A7V8+P0A7W1+P02358+P02359+P0A7W7+P0A7X3+P0A7J3+P0A7J7+P0AA10+P0ADY3+P02413+P0ADY7+P0AG44+P0C018+P0A7K6+P0A7L0+P0A7L3+P0AG48+P61175+P0ADZ0+P60624+P68919+P0A7L8+P0A7M2+P0A7M6+P60422+P0AG51+P0A7N1+P0A7M9+P0A7N4+P0A7N9+P0A7P5+P0A7Q1+Q2EEQ2+P0A7Q6+P60438+P62399+P0AG55+P0A7K2); assay: Binding affinity to Staphylococcus aureus ATCC 43300 50S ribosome assessed as dissociation rate constant by SPR analysis; assay type: subcellular
How it was run: (§2)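 The 50S subunit was purified from ATCC 43300 by sucrose cushion, a 7–30% sucrose gradient and PEG precipitation. Compounds at 100 µM in DMSO were photo-crosslinked onto the chip and printed four times each. Ribosome at 200–3200 nM in PBST (pH 7.4, 0.1% Tween 20) was run at 4 °C: association 600 s, then dissociation 360 s, both at 0.5 µL/s. Surface was regenerated with glycine-HCl pH 2.0.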

Staphylococcus aureus [8] = assay: In vivo antibacterial activity against methicillin-resistant Staphylococcus aureus ATCC 43300 infected in ICR/Swiss mouse model of neutropenic thigh infection assessed as reduction in bacterial growth at 20 mg/kg, iv administered 2 hrs after infection and tissue collected after 24 hrs and measured after 24 hrs […]; assay type: functional
How it was run: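 Female ICR/Swiss mice, 6 weeks old, were made neutropenic with ip cyclophosphamide (150 mg/kg at day −4, 100 mg/kg at day −1). Each thigh received about 10^7 CFU/mL MRSA in 0.1 mL. At 2 h, mice got a single iv dose of 20 mg/kg or saline, with 3 mice (6 thighs) per group. At 24 h, thighs were homogenized in iced saline, diluted and plated on MH agar, and CFU counted after 24 h at 37 °C.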

[9] = molecular target: T1, Bacterial 70S ribosome (Bacteria); assay: Binding affinity to Staphylococcus aureus ATCC 43300 50S ribosome assessed as association constant by SPR analysis; assay type: subcellular; how it was run: as §2
RAW264.7 = assay: Cytotoxicity against mouse RAW264.7 cells assessed as reduction in cell viability at < 40 ug/ml incubated for 16 hrs by MTT assay; conditions: raw264.7, 16 h
Cytochrome P450 3A4 = Cytochrome P450 3A4 (Homo sapiens, UniProt P08684); assay: Inhibition of CYP3A4 in human liver microsomes using testosterone as substrate incubated for 5 mins followed by NADPH addition and measured after 5 mins by LC/MS/MS analysis
How it was run: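 Final conditions: human liver microsomes 0.2 mg/mL, testosterone 20 μmol/L, 0.1 M Tris pH 7.4, inhibitor at 2.5–80 μM. Plates were preincubated 5 min at 37 °C, then started with NADPH (final 1 mmol/L) and run 5 min. Reaction was stopped with acetonitrile containing loratadine as internal standard, and the supernatant was analysed by LC-MS/MS. IC50 was determined.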

Cytochrome P450 3A4, sequence (P08684 whole entry): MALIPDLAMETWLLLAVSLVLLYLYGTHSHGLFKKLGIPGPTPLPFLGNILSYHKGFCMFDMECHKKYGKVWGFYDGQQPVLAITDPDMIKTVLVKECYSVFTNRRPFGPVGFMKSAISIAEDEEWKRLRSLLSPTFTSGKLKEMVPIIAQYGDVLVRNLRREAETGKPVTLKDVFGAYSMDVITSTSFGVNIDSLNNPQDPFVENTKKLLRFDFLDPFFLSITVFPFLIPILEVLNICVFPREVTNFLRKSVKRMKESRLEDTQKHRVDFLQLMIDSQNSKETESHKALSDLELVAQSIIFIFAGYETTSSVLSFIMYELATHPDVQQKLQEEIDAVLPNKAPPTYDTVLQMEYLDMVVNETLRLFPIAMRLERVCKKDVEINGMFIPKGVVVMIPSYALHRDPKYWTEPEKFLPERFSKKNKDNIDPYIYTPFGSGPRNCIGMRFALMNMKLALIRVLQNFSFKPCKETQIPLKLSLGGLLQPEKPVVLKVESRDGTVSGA

SMILES | MIC (Staphylococcus aureus [1]) [µg/mL] | MIC (Staphylococcus aureus [2]) [µg/mL] | MIC (Staphylococcus aureus [3]) [µg/mL] | MIC (Staphylococcus aureus [4]) [µg/mL] | Activity (Staphylococcus aureus [5]) | Activity (Staphylococcus aureus [6]) [log10CFU/ml] | Kdiss [7] | log10CFU/ml (Staphylococcus aureus [6]) | Activity (Staphylococcus aureus [8]) [log10CFU/g] | Ka [9] | Activity (RAW264.7) | IC50 (Cytochrome P450 3A4) [µM]
C=C[C@]1(C)C[C@@H](OC(=O)CSc2nc(N)n(C(=O)c3ccc(F)cc3Cl)n2)[C@]2(C)[C@H](C)CC[C@]3(CCC(=O)[C@H]32)[C@@H](C)[C@@H]1O | 1 (≈ 1.58 µM) | 1 (≈ 1.58 µM) | 1 (≈ 1.58 µM) | 0.5 (≈ 0.79 µM) |  |  |  |  |  |  |  | 
C=C[C@]1(C)C[C@@H](OC(=O)CSc2nc(N)n(C(=O)c3ccccc3C)n2)[C@]2(C)[C@H](C)CC[C@]3(CCC(=O)[C@H]32)[C@@H](C)[C@@H]1O | 1 (≈ 1.68 µM) | 0.5 (≈ 0.841 µM) | 1 (≈ 1.68 µM) | 1 (≈ 1.68 µM) |  |  |  |  |  |  |  | 
C=C[C@]1(C)C[C@@H](OC(=O)CSc2nc(N)n(C(=O)c3ccccc3F)n2)[C@]2(C)[C@H](C)CC[C@]3(CCC(=O)[C@H]32)[C@@H](C)[C@@H]1O | 2 (≈ 3.34 µM) | 1 (≈ 1.67 µM) | 4 (≈ 6.68 µM) | 2 (≈ 3.34 µM) |  |  |  |  |  |  |  | 
C=C[C@]1(C)C[C@@H](OC(=O)CSc2nc(N)n(C(=O)c3ccccc3OC)n2)[C@]2(C)[C@H](C)CC[C@]3(CCC(=O)[C@H]32)[C@@H](C)[C@@H]1O | 1 (≈ 1.64 µM) | 1 (≈ 1.64 µM) | 1 (≈ 1.64 µM) | 1 (≈ 1.64 µM) |  |  |  |  |  |  |  | 
C=C[C@]1(C)C[C@@H](OC(=O)CSc2nc(N)n(C(=O)c3ccc(OC)cc3)n2)[C@]2(C)[C@H](C)CC[C@]3(CCC(=O)[C@H]32)[C@@H](C)[C@@H]1O | 0.25 (≈ 0.409 µM) | 0.25 (≈ 0.409 µM) | 0.5 (≈ 0.819 µM) | 0.25 (≈ 0.409 µM) | Tde | -2.42 | 2.22 10^-7M |  |  |  |  | 
C=C[C@]1(C)C[C@@H](OC(=O)CSc2nc(N)n(C(=O)c3cccc(C)c3)n2)[C@]2(C)[C@H](C)CC[C@]3(CCC(=O)[C@H]32)[C@@H](C)[C@@H]1O | 0.5 (≈ 0.841 µM) | 0.25 (≈ 0.42 µM) | 0.5 (≈ 0.841 µM) | 0.5 (≈ 0.841 µM) |  |  | 8.79 10^-6M |  |  |  |  | 
C=C[C@]1(C)C[C@@H](OC(=O)CSc2nc(N)n(C(=O)c3ccc(Cl)cc3)n2)[C@]2(C)[C@H](C)CC[C@]3(CCC(=O)[C@H]32)[C@@H](C)[C@@H]1O | 1 (≈ 1.63 µM) | 0.5 (≈ 0.813 µM) | 1 (≈ 1.63 µM) | 1 (≈ 1.63 µM) |  |  |  |  |  |  |  | 
C=C[C@]1(C)C[C@@H](OC(=O)CSc2nc(N)n(C(=O)c3ccccc3C(F)(F)F)n2)[C@]2(C)[C@H](C)CC[C@]3(CCC(=O)[C@H]32)[C@@H](C)[C@@H]1O | 4 (≈ 6.17 µM) | 2 (≈ 3.08 µM) | 4 (≈ 6.17 µM) | 4 (≈ 6.17 µM) |  |  |  |  |  |  |  | 
C=C[C@]1(C)C[C@@H](OC(=O)CSc2nc(N)n(C(=O)c3c(F)c(F)c(F)c(F)c3F)n2)[C@]2(C)[C@H](C)CC[C@]3(CCC(=O)[C@H]32)[C@@H](C)[C@@H]1O | 2 (≈ 2.98 µM) | 1 (≈ 1.49 µM) | 2 (≈ 2.98 µM) | 1 (≈ 1.49 µM) |  |  |  |  |  |  |  | 
C=C[C@]1(C)C[C@@H](OC(=O)CSc2nc(N)n(C(=O)c3cccc(Cl)c3)n2)[C@]2(C)[C@H](C)CC[C@]3(CCC(=O)[C@H]32)[C@@H](C)[C@@H]1O | 0.25 (≈ 0.406 µM) | 0.25 (≈ 0.406 µM) | 0.5 (≈ 0.813 µM) | 0.25 (≈ 0.406 µM) | Tde |  | 4.94 10^-7M | -1.23 |  |  |  | 
C=C[C@]1(C)C[C@@H](OC(=O)CSc2nc(N)n(C(=O)c3ccc(C(F)(F)F)cc3)n2)[C@]2(C)[C@H](C)CC[C@]3(CCC(=O)[C@H]32)[C@@H](C)[C@@H]1O | 1 (≈ 1.54 µM) | 1 (≈ 1.54 µM) | 1 (≈ 1.54 µM) | 1 (≈ 1.54 µM) |  |  |  |  |  |  |  | 
C=C[C@]1(C)C[C@@H](OC(=O)CSCCN(CC)CC)[C@]2(C)[C@H](C)CC[C@]3(CCC(=O)[C@H]32)[C@@H](C)[C@@H]1O [TIAMULIN] | 1 (≈ 2.03 µM) | 0.5 (≈ 1.01 µM) | 1 (≈ 2.03 µM) | 1 (≈ 2.03 µM) |  |  |  |  | 0.91 |  |  | 
C=C[C@]1(C)C[C@@H](OC(=O)CSc2nc(N)n(C(=O)c3ccccc3Cl)n2)[C@]2(C)[C@H](C)CC[C@]3(CCC(=O)[C@H]32)[C@@H](C)[C@@H]1O | 0.5 (≈ 0.813 µM) | 0.5 (≈ 0.813 µM) | 1 (≈ 1.63 µM) | 0.5 (≈ 0.813 µM) |  |  |  |  |  |  |  | 
C=C[C@]1(C)C[C@@H](OC(=O)CSc2nc(N)n(C(=O)c3ccc(OC(F)(F)F)cc3)n2)[C@]2(C)[C@H](C)CC[C@]3(CCC(=O)[C@H]32)[C@@H](C)[C@@H]1O | 2 (≈ 3.01 µM) | 1 (≈ 1.5 µM) | 2 (≈ 3.01 µM) | 1 (≈ 1.5 µM) |  |  |  |  |  |  |  | 
C=C[C@]1(C)C[C@@H](OC(=O)CSc2nc(N)n[nH]2)[C@]2(C)[C@H](C)CC[C@]3(CCC(=O)[C@H]32)[C@@H](C)[C@@H]1O | 1 (≈ 2.1 µM) | 1 (≈ 2.1 µM) | 2 (≈ 4.2 µM) | 1 (≈ 2.1 µM) |  |  |  |  |  |  |  | 
C=C[C@]1(C)C[C@@H](OC(=O)CSc2nc(N)n(C(=O)c3cc(Cl)cc(Cl)c3)n2)[C@]2(C)[C@H](C)CC[C@]3(CCC(=O)[C@H]32)[C@@H](C)[C@@H]1O | 1 (≈ 1.54 µM) | 1 (≈ 1.54 µM) | 1 (≈ 1.54 µM) | 0.5 (≈ 0.77 µM) |  |  |  |  |  |  |  | 
C=C[C@]1(C)C[C@@H](OC(=O)CSc2nc(N)n(C(=O)c3ccccc3)n2)[C@]2(C)[C@H](C)CC[C@]3(CCC(=O)[C@H]32)[C@@H](C)[C@@H]1O | 1 (≈ 1.72 µM) | 0.25 (≈ 0.43 µM) | 2 (≈ 3.44 µM) | 1 (≈ 1.72 µM) |  |  | 2.7 10^-4M |  |  |  |  | 
C=C[C@]1(C)C[C@@H](OC(=O)CSc2nc(N)n(C(=O)c3ccc(F)cc3)n2)[C@]2(C)[C@H](C)CC[C@]3(CCC(=O)[C@H]32)[C@@H](C)[C@@H]1O | 1 (≈ 1.67 µM) | 0.5 (≈ 0.835 µM) | 1 (≈ 1.67 µM) | 1 (≈ 1.67 µM) |  |  |  |  |  |  |  | 
C=C[C@]1(C)C[C@@H](OC(=O)CSc2nc(N)n(C(=O)c3cccc(F)c3)n2)[C@]2(C)[C@H](C)CC[C@]3(CCC(=O)[C@H]32)[C@@H](C)[C@@H]1O | 0.5 (≈ 0.835 µM) | 0.25 (≈ 0.418 µM) | 1 (≈ 1.67 µM) | 0.5 (≈ 0.835 µM) | Tde | -1.26 | 2.21 10^-5M |  |  | 5.4 10^2/Ms |  | 
C=C[C@]1(C)C[C@@H](OC(=O)CSc2nc(N)n(C(=O)c3c(F)cccc3Cl)n2)[C@]2(C)[C@H](C)CC[C@]3(CCC(=O)[C@H]32)[C@@H](C)[C@@H]1O | 2 (≈ 3.16 µM) | 1 (≈ 1.58 µM) | 2 (≈ 3.16 µM) | 2 (≈ 3.16 µM) |  |  |  |  |  |  |  | 
C=C[C@]1(C)C[C@@H](OC(=O)CSc2nc(N)n(C(=O)c3cccc(OC)c3)n2)[C@]2(C)[C@H](C)CC[C@]3(CCC(=O)[C@H]32)[C@@H](C)[C@@H]1O | 0.5 (≈ 0.819 µM) | 0.25 (≈ 0.409 µM) | 0.5 (≈ 0.819 µM) | 0.5 (≈ 0.819 µM) |  |  |  |  |  |  |  | 
C=C[C@]1(C)C[C@@H](OC(=O)CSc2nc(N)n(C(=O)c3ccc(C)cc3)n2)[C@]2(C)[C@H](C)CC[C@]3(CCC(=O)[C@H]32)[C@@H](C)[C@@H]1O | 0.125 (≈ 0.21 µM) | 0.125 (≈ 0.21 µM) | 0.125 (≈ 0.21 µM) | 0.125 (≈ 0.21 µM) | Tde | -1.95 | 2.2 10^-4M |  | 1.89 | 4.16 10^2/Ms | Non-Toxic | 3.95
